Source: paper PMC2858063 (Steroids, 2010)

Legend:
female rabbits = conditions: s.c.; cited from earlier work
hu-mPRα [1] = target: T1, hu-mPRα (Homo sapiens, UniProt Q86WK9); assay: hu-mPRα steroid binding assay; conditions: for RBA (Relative Binding Affinity): compared with progesterone (=100), human mPRα; for binding to hu-mPRα (in words): this study, Fig. 1, Table 1
T1 sequence (Q86WK9 1-346): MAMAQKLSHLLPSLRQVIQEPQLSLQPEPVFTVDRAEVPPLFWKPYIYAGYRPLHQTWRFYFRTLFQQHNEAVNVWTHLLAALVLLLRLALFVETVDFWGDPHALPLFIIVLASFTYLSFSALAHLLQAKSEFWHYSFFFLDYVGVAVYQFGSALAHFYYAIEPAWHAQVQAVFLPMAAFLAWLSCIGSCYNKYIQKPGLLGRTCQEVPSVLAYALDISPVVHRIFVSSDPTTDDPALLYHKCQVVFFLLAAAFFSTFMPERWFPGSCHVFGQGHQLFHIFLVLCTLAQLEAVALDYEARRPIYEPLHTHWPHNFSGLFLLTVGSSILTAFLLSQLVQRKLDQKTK

human PR-B = target: T2, human PR-B (Homo sapiens, UniProt P06401); assay: nPR luciferase reporter assay; format: cell-based; conditions: for nPR antagonist activity: 20 and 100 nM in the presence of 5 nM progesterone
T2 sequence (P06401 1-933): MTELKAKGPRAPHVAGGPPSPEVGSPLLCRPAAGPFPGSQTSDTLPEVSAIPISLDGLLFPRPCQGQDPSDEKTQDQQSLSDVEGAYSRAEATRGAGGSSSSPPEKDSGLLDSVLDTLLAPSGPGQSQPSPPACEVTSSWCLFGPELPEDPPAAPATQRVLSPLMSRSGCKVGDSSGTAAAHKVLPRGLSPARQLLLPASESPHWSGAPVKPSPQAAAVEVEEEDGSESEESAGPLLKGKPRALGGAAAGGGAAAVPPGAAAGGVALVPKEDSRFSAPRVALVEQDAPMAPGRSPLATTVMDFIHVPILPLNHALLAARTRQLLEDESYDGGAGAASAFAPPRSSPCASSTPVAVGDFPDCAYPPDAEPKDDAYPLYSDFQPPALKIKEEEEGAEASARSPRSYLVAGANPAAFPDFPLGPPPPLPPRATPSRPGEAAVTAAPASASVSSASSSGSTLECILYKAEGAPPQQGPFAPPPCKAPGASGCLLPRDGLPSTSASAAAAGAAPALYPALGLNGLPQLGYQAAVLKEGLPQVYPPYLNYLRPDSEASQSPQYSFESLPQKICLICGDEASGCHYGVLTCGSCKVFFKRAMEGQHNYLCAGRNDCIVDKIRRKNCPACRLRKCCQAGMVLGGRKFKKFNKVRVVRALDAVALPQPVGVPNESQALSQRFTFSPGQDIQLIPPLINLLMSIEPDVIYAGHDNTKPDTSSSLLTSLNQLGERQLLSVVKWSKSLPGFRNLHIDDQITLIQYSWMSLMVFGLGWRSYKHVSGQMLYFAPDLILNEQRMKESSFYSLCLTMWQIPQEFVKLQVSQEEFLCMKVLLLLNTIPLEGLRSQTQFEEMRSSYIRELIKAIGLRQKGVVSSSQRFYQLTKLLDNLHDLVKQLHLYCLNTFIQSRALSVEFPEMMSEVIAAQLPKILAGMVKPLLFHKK
Method in brief: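 MCF-7 cells in phenol red-free DMEM were co-transfected with human PR-B vector (0.25 μg), MMTV-luciferase reporter (0.6 μg) and Renilla pRL-TK (0.5 μg). […] Cells grew overnight to 90% confluence. Dual-luciferase readings were taken, 10 s each. Firefly/Renilla ratio was reported, in triplicate.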

human nPR = target: T3, human nPR (Homo sapiens, UniProt P06401); assay: nPR steroid binding assay; conditions: that of progesterone
T3 sequence (P06401 679-933 limits assumed): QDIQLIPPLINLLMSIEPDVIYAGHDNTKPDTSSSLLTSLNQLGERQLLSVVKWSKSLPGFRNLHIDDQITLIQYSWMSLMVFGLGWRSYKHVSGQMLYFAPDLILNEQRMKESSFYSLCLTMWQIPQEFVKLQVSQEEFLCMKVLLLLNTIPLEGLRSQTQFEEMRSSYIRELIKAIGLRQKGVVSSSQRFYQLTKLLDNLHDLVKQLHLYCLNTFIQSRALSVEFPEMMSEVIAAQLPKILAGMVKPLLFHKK

hu-mPRα [2] = target: T1, hu-mPRα; assay: MAPK activation assay; format: cell-based; conditions: 100 nM, 10 min, mPRα-transfected MDA-MB-231 cells
Method in brief: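 Control and mPRα-transfected MDA-MB-231 cells were serum-starved 5–6 days, then treated 10 min with progestins (100 nM; 1–100 nM for concentration-response), with EGF as positive control. Lysis was in RIPA buffer plus protease inhibitors. Lysate (10 μg/lane, non-reducing) ran on duplicate SDS gels, was blotted, and was probed for total or phospho-p42/44 with rabbit monoclonals, then HRP anti-rabbit 1 h. Detection was by chemiluminescence on film. Runs were repeated 3–4 times, with statistics versus vehicle.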

Compound: CC(=O)[C@H]1CC[C@H]2[C@@H]3CCC4=CC(=O)CC[C@]4(C)[C@H]3CC[C@]12C(C)=O [13-Acetyl-18-norprogesterone]
- progestational activity in comparison with progesterone (female rabbits): 1/3
- RBA (Relative Binding Affinity) (hu-mPRα [1]): 49.9%
- binding to hu-mPRα (in words) (hu-mPRα [1]): low binding affinities

Compound: 19a-methylprogesterone [19a-Methylprogesterone (Org OD 13-0)]
- nPR antagonist activity (human PR-B): weak antagonist activity
- relative binding affinity for nPR (human nPR): 2.3%
- RBA (Relative Binding Affinity) (hu-mPRα [1]): 92.7%
- binding to hu-mPRα (in words) (hu-mPRα [1]): relatively high affinity
- MAPK activation (phosphorylation of ERK) (hu-mPRα [2]): mPRα agonists

Compound: CC[C@H]1CC[C@H]2[C@@H]3CCC4=CC(=O)CC[C@]4(C)[C@H]3CC[C@]12C(C)=O [13-Acetyl-18-norpregn-4-en-3-one]
- progestational activity in comparison with progesterone (female rabbits): 1/4
- RBA (Relative Binding Affinity) (hu-mPRα [1]): <1%
- binding to hu-mPRα (in words) (hu-mPRα [1]): lost all affinity

Compound: C=C[C@]12CC[C@H]3[C@@H](CCC4=CC(=O)CC[C@@]43C)[C@@H]1CC[C@@H]2C(C)=O [13-ethenyl-18-norprogesterone]
- nPR agonist activity (human PR-B; PR-B and PRE-luciferase reporter in MCF-7 cells, 50 nM (19-CH2P4 also 1–50 nM)): showed nPR agonist activity
- RBA (Relative Binding Affinity) (hu-mPRα [1]): 168.2%
- binding to hu-mPRα (in words) (hu-mPRα [1]): affinities higher than that of progesterone
- MAPK activation (phosphorylation of ERK) (hu-mPRα [2]): mPRα agonists

Compound: C=C[C@]12CCC(=O)C=C1CC[C@H]1[C@@H]3CC[C@H](C(C)=O)[C@@]3(C)CC[C@@H]12 [10-ethenyl-19-norprogesterone]
- nPR antagonist activity (human PR-B): weak antagonist activity
- relative binding affinity for nPR (human nPR): 12.9%
- RBA (Relative Binding Affinity) (hu-mPRα [1]): 257.7%
- binding to hu-mPRα (in words) (hu-mPRα [1]): affinities higher than that of progesterone
- MAPK activation (phosphorylation of ERK) (hu-mPRα [2]): mPRα agonists

Compound: 18a-methylprogesterone [18a-Methylprogesterone (Org OE 64-0)]
- relative binding affinity for nPR (human nPR): 20.8%
- RBA (Relative Binding Affinity) (hu-mPRα [1]): 2009%
- binding to hu-mPRα (in words) (hu-mPRα [1]): affinities higher than that of progesterone
- MAPK activation (phosphorylation of ERK) (hu-mPRα [2]): mPRα agonists
